What is called IC50 is the concentration that inhibits the measured activity by half. As a reminder, the inhibition is the change of the read-out against control, counted positive when it falls.

Active and inactive are the calls of the source. The rule behind the calls is not given here.

One data set deals with MCF-10A. Kind of data set: Antiproliferative activity against human MCF10A cells assessed as reduction in cell growth incubated for 72 hrs by MTT assay. In kind it is functional, cell-based. Summed up: (§1)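 MTT viability after 72 h exposure at indicated concentrations; cells seeded at 1×10^3 cells/well (T47D, MDA-MB-468, MCF-10A, MCF-7/ADR) in 96-well plates; quadruplicate wells, independently repeated three times; IC50 as mean ± SE of at least three experiments.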

In data set [1] the test system is T47D. Kind of data set: Antiproliferative activity against ER-positive human T47D cells assessed as reduction in cell growth incubated for 72 hrs by MTT assay. The data set is classed as functional, cell-based. Summed up:
as §1
A general note: Formazan colour is commonly taken as a measure of viable cells.

The subject of data set [2] is MDA-MB-468. Kind of data set: Antiproliferative activity against triple negative human MDA-MB-468 cells assessed as reduction in cell growth incubated for 72 hrs by MTT assay. The data set is classed as functional, cell-based. Conditions: MDA-MB-468, 72 h. The method in brief: as §1
Data set [3] concerns MDA-MB-231. Nature of the data set: Antiproliferative activity against triple negative human MDA-MB-231 cells assessed as reduction in cell growth at 10 uM incubated for 48 hrs by MTT assay relative to control. The data set is classed as functional. Conditions: MDA-MB-231, 48 h. The method in brief: (§2)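 MTT viability: MCF-7 and MDA-MB-231 seeded 1×10^4 cells/well, exposed to DMSO or 0.01-100 μM for 48 h; MTT (5 mg/mL in PBS) added 4 h, formazan dissolved in DMSO, OD 550 nm; quadruplicate wells; IC50 fitted for compounds giving >50% inhibition at 10 µM; at least three independent experiments.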

In data set [4] the test system is MCF7. Nature of the data set: Antiproliferative activity against ER-positive human MCF7 cells assessed as reduction in cell viability at 10 uM incubated for 48 hrs by MTT assay relative to control. In kind it is functional. Conditions: MCF7, 48 h. Summed up: as §2
The test system of data set [5] is MCF7. Nature of the data set: Potency index, ratio of SMBA1 IC50 to compound IC50 for antiproliferative activity against ER-positive human MCF7 cells assessed as reduction in cell growth incubated for 48 hrs by MTT assay. In kind it is functional.
Data set [6] has as its system MDA-MB-231. Kind of data set: Potency index, ratio of IC50 of (E/Z)-2-(2-((2-nitro-9H-fluoren 9-ylidene)methyl)phenoxy)ethan-1-amine to IC50 of compound for antiproliferative activity against triple negative human MDA-MB-231 cells assessed as reduction in cell growth incubated for 48 hrs by MTT assay. The data set is classed as functional.
Data set [7] concerns MCF7. Kind of data set: Antiproliferative activity against ER-positive human MCF7 cells assessed as reduction in cell growth at 1 uM incubated for 48 hrs by MTT assay relative to control. In kind it is functional. Conditions: MCF7, 48 h. Summed up: as §2
For data set [8], the system named is MCF7. Nature of the data set: Antiproliferative activity against adriamycin-resistant human MCF7 cells assessed as reduction in cell growth incubated for 72 hrs by MTT assay. In kind it is functional, cell-based. Summed up: as §1
Data set [9] concerns T47D. Nature of the data set: Antiproliferative activity against ER-positive human T47D cells assessed as reduction in cell growth at 1 uM incubated for 72 hrs by MTT assay relative to control. The data set is classed as functional. The method in brief: as §1
In data set [10] the test system is MDA-MB-468. Kind of data set: Antiproliferative activity against triple negative human MDA-MB-468 cells assessed as reduction in cell growth at 1 uM incubated for 72 hrs by MTT assay relative to control. The data set is classed as functional. Conditions: MDA-MB-468, 72 h. Summed up: as §1
In data set [11] the test system is MDA-MB-231. Nature of the data set: Inhibition of colony formation in triple negative human MDA-MB-231 cells at 1 uM supplemented with fresh medium containing compound every 72 hrs for 2 weeks by crystal violet staining based assay. The data set is classed as functional, cell-based. The method in brief:
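Clonogenic assay: 800 cells per well seeded, treated after 24 h with 1 μM or DMSO vehicle, medium with compound renewed every 72 h for 2 weeks; PBS wash, 0.01% crystal violet 10 min, whole-well density digitally quantified; triplicate, one-way ANOVA, SD error bars.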

The test system of data set [12] is MDA-MB-231. Nature of the data set: Induction of apoptosis in triple negative human MDA-MB-231 cells assessed as appearance of concentrated dense granules at 5 to 10 uM incubated for 24 hrs by Hoechst 33342 staining based fluorescence microscopy. The data set is classed as functional, cell-based. Summed up:
(§3)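 Cells on coverslips (2.5×10^5/well) treated with DMSO or 5 and 10 μM for 24 h, washed in binding buffer, stained 15 min with FITC-annexin V, ethidium homodimer III and Hoechst 33342, mounted and imaged by fluorescence microscopy (DAPI filter) from center and peripheral regions.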

Data set [13] relates to MCF7. Kind of data set: Induction of apoptosis in ER-positive human MCF7 cells assessed as appearance of concentrated dense granules at 5 to 10 uM incubated for 24 hrs by Hoechst 33342 staining based fluorescence microscopy. In kind it is functional, cell-based. The method in brief:
as §3

For data set [14], the target named is Apoptosis regulator BAX (Homo sapiens) (UniProt Q07812). Nature of the data set: Activation of Bax in ER-positive human MCF7 cells assessed as reduction in Bax phosphorylation at Ser184 at 5 uM incubated upto 48 hrs by Western blotting analysis. Conditions: TDE = time-dependent effect. The data set is classed as cell-based. Summed up: (§4)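 Western blot of MCF-7 (and MDA-MB-231 for cytosolic fractions) cells exposed to 5 μM over 0-48 h; 30 µg protein per lane on SDS-PAGE, PVDF transfer, 5% milk block, overnight primary antibodies (total Bax, p-Bax, active Bax 6A7, cytochrome C), ECL detection; cytosolic fraction used for cytochrome c and Bax.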
Sequence of Apoptosis regulator BAX (Homo sapiens) (Q07812 whole entry): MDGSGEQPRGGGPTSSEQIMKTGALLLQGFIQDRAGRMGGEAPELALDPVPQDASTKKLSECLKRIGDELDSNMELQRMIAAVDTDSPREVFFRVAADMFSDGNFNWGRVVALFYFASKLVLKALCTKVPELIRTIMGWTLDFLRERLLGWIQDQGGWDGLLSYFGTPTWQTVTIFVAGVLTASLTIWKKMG
(A western blot detects proteins with antibodies after separation by electrophoresis.)

Data set [15] shares this target. Nature of the data set: Activation of Bax in ER-positive human MCF7 cells assessed as increase in active Bax 6A7 isoform protein level at 5 uM incubated upto 48 hrs by Western blot analysis. In kind it is cell-based. The method in brief: as §4
Data set [16] relates to MCF7. Kind of data set: Induction of apoptosis in ER-positive human MCF7 cells assessed as increase in total Bax protein level at 5 uM incubated upto 48 hrs by Western blot analysis. The data set is classed as functional, cell-based. Summed up: as §4
Data set [17] has as its target Apoptosis regulator BAX (Homo sapiens) (UniProt Q07812). Kind of data set: Activation of Bax in ER-positive human MCF7 cells assessed as increase in cytosolic cytochrome C level at 5 uM incubated for 48 hrs by Western blot analysis. The data set is classed as cell-based. The method in brief: as §4
The target is the same in data set [18]. Kind of data set: Activation of Bax in triple-negative human MDA-MB-231 cells assessed as increase in cytosolic cytochrome C level at 5 uM incubated for 48 hrs by Western blot analysis. In kind it is cell-based. The method in brief: as §4
Data set [19] concerns MDA-MB-231. Kind of data set: Induction of apoptosis in triple-negative human MDA-MB-231 cells assessed as upregulation of PARP1 cleavage incubated for 48 hrs by Western blot analysis. The data set is classed as functional, cell-based. Summed up: (§5)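 Western blot: cells harvested after treatment, lysates quantified by Bradford (BSA standard), 30 µg protein resolved by SDS-PAGE, transferred to PVDF, blocked in 5% nonfat milk, probed overnight with anti-PARP-1, anti-cleaved PARP-1 or anti-cyclin D1 (1:1,000) and β-actin loading control; ECL visualization.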

Data set [20] deals with MDA-MB-231. Kind of data set: Induction of apoptosis in triple negative human MDA-MB-231 cells assessed as upregulation of caspase3 cleavage incubated for 48 hrs by Western blot analysis. The data set is classed as functional, cell-based.
Data set [21] has as its system MCF7. Kind of data set: Induction of apoptosis in ER-positive human MCF7 cells assessed as downregulation of cyclin D1 level incubated for 48 hrs by Western blot analysis. In kind it is functional, cell-based. Summed up: as §5
In data set [22] the test system is MDA-MB-231. Nature of the data set: Antitumor activity against triple-negative human MDA-MB-231 cells xenografted in mouse assessed as reduction in tumor growth at 2.5 mg/kg, ip administered once daily for 7 days. The data set is classed as functional. Conditions: MDA-MB-231, ip, 168 h, read-out: GI. The method in brief: (§6)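 Female nude mice (6 weeks) given 2.5×10^6 MDA-MB-231 cells in PBS into third mammary fat pad, randomized into four groups; at 200 mm³ tumor volume dosed i.p. daily for 7 days in 50% DMSO/50% PEG vehicle; tumor volume (0.5×L×W²) and body weight measured daily; one-way ANOVA.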
On the technique in general: Xenograft models place foreign cells or tissue in a host animal.

A short description of data set [23]: Toxicity in mouse xenografted with triple-negative human MDA-MB-231 cells assessed as slight reduction in body weight at 2.5 mg/kg, ip administered once daily for 7 days. Conditions: in vivo, 168 h. In kind it is organism-based. The method in brief:
as §6

In the case of `NCCOc1ncccc1C=C1c2ccccc2-c2ccc([N+](=O)[O-])cc21`, the IC50 in the data set with MCF-10A turned out to be 0.11 µM; in the data set with T47D [1] it was 1.2 µM; in the data set on MDA-MB-468 [2], 1.61 µM. Besides, the inhibition at 10 µM in the data set with MDA-MB-231 [3] and in the data set on MCF7 [4] was over 50% in each case. The “Ratio IC50” value in the data set with MCF7 [5] is recorded as 80 - 130; with MDA-MB-231 [6] it was 40 - 60. Also, the inhibition at 1 µM in the data set with MCF7 [7], in the data set on T47D [9] and in the data set with MDA-MB-468 [10] was over 50% in each case. Also, the results for the inhibition entry (in the data set with MCF7 [8]; in data set [14]) were “Dose-dependent effect” and “Tde”, respectively. The inhibition result with MDA-MB-231 [11] is “Active”. Moreover, the outcome (in the data set with MDA-MB-231 [12]; in the data set with MCF7 [13]; in data set [15]; in the data set on MCF7 [16]; in data set [17]; in [18]) was Active. Further, the Activity result in the data set on MDA-MB-231 [19] was “Dose-dependent effect”; with MDA-MB-231 [20] it was “Dose-dependent effect”; with MCF7 [21], “Dose-dependent effect”; in data set [23], “Toxic”. Further, the inhibition in vivo at 2.5 mg/kg in the data set with MDA-MB-231 [22] worked out at 55%.

The values are drawn from ChEMBL document CHEMBL4364270, “Structure-activity relationship studies on Bax activator SMBA1 for the treatment of ER-positive and triple-negative breast cancer” (Eur J Med Chem, 2019).
